Usually CC50 stands for the concentration at which the toxic effect on the cells reaches its halfway point.

This is an account of results in ChEMBL document CHEMBL5674882, “Benzolactam-related compounds promote apoptosis of HIV-infected human cells via protein kinase C-induced HIV latency reversal” (J Biol Chem, 2019).

The nature of data set [1]: Toxicity in human A3.01 cells assessed as reduction in cell viability after 48 hrs by WST8 assay. Type of data set: cell-based. The gist of the method: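 Parental, uninfected lines (A3.01 for ACH-2, U937 for U1) at 5 × 10^5 cells/ml cultured with or without drug. Viable cells read at 48 h (day 2) and expressed as % of untreated control. CC50 taken as the concentration lowering viability by 50%.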
Background: Tetrazolium assays rely on reduction of a dye to a coloured formazan, in cell work by metabolically active cells.

In data set [2] the target is T1, Protein kinase C (PKC) (Homo sapiens) (UniProt O94806+P41743+P17252+P05129+Q05655+P05771+Q05513+Q02156+P24723+Q15139+Q04759). Description: Activation of PKC in human J-Lat 6.3 cells infected with latent HIV-1 assessed as reversal of HIV-1 latency by measuring increase of GFP-positive cells at 10 uM in presence of PKC theta/delta/epsilon/eta inhibitor PKCtheta/delta inhibitor incubated for 24 hrs by flow cytometry. The class given is cell-based. The essentials:
(§1)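 J-Lat 6.3 cells pretreated 3 h with a PKC inhibitor: Gö 6983 1 µM, Gö 6976 1 µM, GF 109203X 1 µM, PKCθ/δ inhibitor 10 µM, or Rottlerin 1 µM. Then exposed to 10 µM compound for 24 h; GFP-positive cells counted by flow cytometry. Mean ± S.D.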
On the technique in general: Flow cytometry measures light scatter and fluorescence of single cells or particles in a stream.

The subject of data set [3] is J-Lat 6.3 (Homo sapiens). Description: Induction of apoptosis in human J-Lat 6.3 cells at 1 uM incubated for 48 hrs after pre-incubated for 2 hrs with 20 uM caspase inhibitor Q-VD-Oph by propidium iodide/annexin-V staining based flow cytometry.
Data set [4] addresses T1, Protein kinase C (PKC) (Homo sapiens). Description: Activation of PKC CD4+ T-cells purified from HIV-infected patient assessed as increase in transcription of HIV mRNA at 1 uM incubated for 24 hrs by qRT-PCR method. The class given is cell-based. Conditions: CD4+ T cell, filed as activator. The gist of the method: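 CD4+ T-cells purified from PBMC of eight cART-treated HIV+ patients (cART ≥5 years, plasma viral load <20 copies/ml), plated at 2.5 × 10^6 cells/ml and treated 24 h. Total RNA extracted; HIV RNA quantified by qRT-PCR against a plasmid standard curve, normalized per ng input RNA, and expressed as fold over untreated cells. Medians of eight individuals; Mann-Whitney U test.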
In general terms: In qPCR the cycle at which signal appears reflects the starting amount.

Data set [5] has the same target. Kind of data set: Activation of PKC in human U1 cells infected with latent HIV-1 assessed as reversal of HIV-1 latency by measuring increase in p24 antigen level at 1 to 10000 nM incubated for 48 hrs by chemiluminescent enzyme immunoassay. Type of data set: cell-based. Conditions: filed as activator, dose 1-10000 nM. The gist of the method:
(§2)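 ACH-2 or U1 cells (5 × 10^5 cells/ml) incubated 48 h with graded drug concentrations. Supernatant p24 antigen measured by automated chemiluminescent immunoassay. EC50 calculated taking the maximum response with excess PMA as 100%. Means ± S.D. of three independent experiments.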

For data set [6] the target is unchanged. Description: Activation of PKC in human ACH-2 cells infected with latent HIV-1 assessed as reversal of HIV-1 latency by measuring increase in p24 antigen level at 1 to 10000 nM incubated for 48 hrs by chemiluminescent enzyme immunoassay. Conditions: ACH-2 cell line, filed as activator, dose 1-10000 nM. The class given is cell-based. The gist of the method:
as §2

The nature of data set [7]: Toxicity in human CD4+ T-cells assessed as elevation of supernatant cytokine concentrations of IL-5 incubated for 24 hrs in presence of JQ1 by bead-based immunoassay. Conditions: cd4+ t cell. The essentials: (§3)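 Purified CD4+ T-cells from healthy donors treated 24 h with 1 μm drug, 1 μm JQ1, or the combination. IL-2, IL-5, IL-6, IL-13, TNFα and IFN-γ in supernatants measured by flow-cytometry bead-based Th1/Th2 immunoassay. Run in duplicate.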

Data set [8] is described as follows: Toxicity in human CD4+ T-cells assessed as elevation of supernatant cytokine concentrations of IL-2 incubated for 24 hrs by bead-based immunoassay. Conditions: cd4+ t cell. The essentials: as §3
The target of data set [9] is T1, Protein kinase C (PKC) (Homo sapiens). Description: Activation of PKC in human J-Lat 6.3 cells infected with latent HIV-1 assessed as reversal of HIV-1 latency by measuring increase of GFP-positive cells at 10 uM in presence of PKC alpha/beta/gamma inhibitor GF109203X incubated for 24 hrs by flow cytometry. The class given is cell-based. The gist of the method: as §1

The test system of data set [10] is U-937. Kind of data set: Induction of apoptosis in human U-937 cells assessed as caspase-3 activation at 1 uM incubated for 24 hrs by flow cytometry. Type of data set: functional. The essentials: (§4)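 Cells fixed in 1% paraformaldehyde, permeabilized, stained 30 min on ice with anti-active caspase-3 mAb, and analysed by flow cytometry. Three independent experiments.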

A short description of data set [11]: Toxicity in human CD4+ T-cells assessed as elevation of supernatant cytokine concentrations of IFNgamma incubated for 24 hrs in presence of JQ1 by bead-based immunoassay. Conditions: cd4+ t cell. The gist of the method:
as §3

The nature of data set [12]: Toxicity in human CD4+ T-cells assessed as increase in ratio of CD25+ cells incubated for 24 hrs by flow cytometry. Conditions: cd4+ t cell. Type of data set: cell-based. The essentials: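 Primary CD4+ T-cells from healthy donors treated with drug for 24 h. Cells stained with anti-CD25 and anti-CD69 antibodies (plus CD3, CD4, HLA-DR) for 30 min on ice, then marker-positive proportions quantified by flow cytometry.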

The subject of data set [13] is U1. Kind of data set: Induction of apoptosis in human U1 cells at 1 uM after 48 hrs by PI/annexin-V staining based flow cytometry. The class given is functional.
A short description of data set [14]: Toxicity in human CD4+ T-cells assessed as elevation of supernatant cytokine concentrations of TNFalpha incubated for 24 hrs in presence of JQ1 by bead-based immunoassay. Conditions: cd4+ t cell. The gist of the method: as §3
The target in data set [15] is T1, Protein kinase C (PKC) (Homo sapiens). Description: Activation of PKC in human ACH-2 cells infected with latent HIV-1 assessed as reversal of HIV-1 latency by measuring increase in p24 antigen level at 5 to 50 nM incubated for 48 hrs in presence of 100 nM GSK525762A by chemiluminescent enzyme immunoassay. The class given is cell-based. Conditions: ACH-2 cell line, dose 5-50 nM. The gist of the method:
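ACH-2 cells treated 48 h with 5–50 nM of the test agent, alone or combined with 100 nM GSK525762A (BRD4 inhibitor). Supernatant p24 measured by chemiluminescent immunoassay. Synergy or antagonism scored with the Bliss independence model (Δfaxy >0 synergy, <0 antagonism). Three independent experiments, mean ± S.D.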

Data set [16] can be described thus: Toxicity in human CD4+ T-cells assessed as elevation of supernatant cytokine concentrations of IL-2 incubated for 24 hrs in presence of JQ1 by bead-based immunoassay. Conditions: cd4+ t cell. The essentials:
as §3

In data set [17] the test system is ACH-2 cell line. Kind of data set: Induction of apoptosis in human ACH-2 cells at 1 uM after 48 hrs by PI/annexin-V staining based flow cytometry. Type of data set: functional.
The test system of data set [18] is ACH-2 cell line. Kind of data set: Induction of apoptosis in human ACH-2 cells assessed as caspase-3 activation at 1 uM incubated for 24 hrs by flow cytometry. The class given is functional. The essentials: as §4
A short description of data set [19]: Toxicity in human CD4+ T-cells assessed as elevation of supernatant cytokine concentrations of IFNgamma incubated for 24 hrs by bead-based immunoassay. Conditions: cd4+ t cell. The essentials: as §3
For data set [20], the system named is ACH-2 cell line. Description: Induction of apoptosis in human ACH-2 cells at 1 uM incubated for 48 hrs by propidium iodide/annexin-V staining based flow cytometry (reference value: 3.16%). Type of data set: functional.
A short description of data set [21]: Toxicity in human PBMC assessed as reduction in cell viability after 5 days by WST8 assay. Type of data set: cell-based. Conditions: time 5 day. The gist of the method: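 PBMC from a healthy donor exposed to drug, with viability determined at day 5. CC50 is the concentration reducing viability by 50%.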

Molecules are shown by their SMILES. The source made the active and inactive calls. No cut-off for these calls is given here.

For `CCCCCCCCCCc1ccc2c(c1)N(C)[C@@H](C(C)C)C(=O)N[C@H](CO)C2`, the cytotoxic concentration (CC50) at 48 h in data set [1] was determined as 21.1 µM. In addition, the result in data set [2], in data set [3], in data set [9] and in data set [15] was inactive. In addition, the outcome in data set [4], in data set [5] and in data set [6] was Active. The Activity result in data set [7] was “Non-Toxic”; in [8], “Toxic”; in [10], 0.5%; in [11] it was “Non-Toxic”; in [12] it was “Non-Toxic”; in data set [13] it was 30.4%. The Activity result in [14] is “Non-Toxic”; in data set [16], “Non-Toxic”; in data set [17] it was 59.7%; in [18] it was 23%; in data set [19], “Toxic”; in data set [20], 58%. Moreover, the cytotoxic concentration (CC50) at 120 h in data set [21] came out at 39.9 µM.
